Test results reported in ChEMBL document CHEMBL1155395, “Discovery of substituted biphenyl imidazoles as potent, bioavailable bombesin receptor subtype-3 agonists” (Bioorg Med Chem Lett, 2010).
Activity calls are given as the source filed them. No cut-off for these calls is given here.

Assays:
[1] = molecular target: T1, Bombesin receptor subtype-3 (Homo sapiens, UniProt P32247); assay: Displacement of [125I]-[D-Tyr6,beta-Ala11,Phe13,Nle14]bombesin from human BRS3 expressed in NFAT-CHO cells after 2 hrs by liquid scintillation counting; format: cell-based
T1 sequence (P32247 whole entry): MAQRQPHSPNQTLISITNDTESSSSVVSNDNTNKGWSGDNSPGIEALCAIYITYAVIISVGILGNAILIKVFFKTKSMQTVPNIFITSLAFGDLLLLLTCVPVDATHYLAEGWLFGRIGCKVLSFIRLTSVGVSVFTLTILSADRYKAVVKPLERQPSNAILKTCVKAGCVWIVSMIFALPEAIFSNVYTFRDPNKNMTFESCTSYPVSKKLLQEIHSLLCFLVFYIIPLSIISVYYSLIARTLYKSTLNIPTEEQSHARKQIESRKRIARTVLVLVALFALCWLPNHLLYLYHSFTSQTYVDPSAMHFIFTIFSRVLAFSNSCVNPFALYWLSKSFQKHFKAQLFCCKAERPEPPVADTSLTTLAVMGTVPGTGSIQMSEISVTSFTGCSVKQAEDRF
How it was run: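 Membranes (1–4 µg protein) from NFAT-CHO cells expressing human BRS-3, incubated with 0.3 pM 125I-dY-peptide and a range of test compound concentrations in 50 mM Tris pH 7.2, 5 mM MgCl2, 0.1% BSA, 2 h at room temperature; bound/free separated by GF/c filtration with PBS washes; filter radioactivity by scintillation counting; mean of at least three runs.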

[2] = molecular target: T1, Bombesin receptor subtype-3; assay: Agonistic activity at human BRS3 expressed in HEK293AEO cells by aequorin bioluminescence assay; format: functional, cell-based
[3] = molecular target: T2, Bombesin receptor subtype-3 (Homo sapiens) (UniProt P32247); assay: Agonistic activity at human BRS3 expressed in HEK293AEO at 10 uM cells by aequorin bioluminescence assay relative to dY peptide; format: functional, cell-based
T2 sequence (whole entry): T1 sequence (P32247 whole entry)

[4] = molecular target: T3, Bombesin receptor subtype-3 (Rattus norvegicus, UniProt Q8K418); assay: Agonistic activity at rat BRS3 expressed in HEK293AEO at 10 uM by aequorin bioluminescence assay; format: functional
T3 sequence (Q8K418 whole entry): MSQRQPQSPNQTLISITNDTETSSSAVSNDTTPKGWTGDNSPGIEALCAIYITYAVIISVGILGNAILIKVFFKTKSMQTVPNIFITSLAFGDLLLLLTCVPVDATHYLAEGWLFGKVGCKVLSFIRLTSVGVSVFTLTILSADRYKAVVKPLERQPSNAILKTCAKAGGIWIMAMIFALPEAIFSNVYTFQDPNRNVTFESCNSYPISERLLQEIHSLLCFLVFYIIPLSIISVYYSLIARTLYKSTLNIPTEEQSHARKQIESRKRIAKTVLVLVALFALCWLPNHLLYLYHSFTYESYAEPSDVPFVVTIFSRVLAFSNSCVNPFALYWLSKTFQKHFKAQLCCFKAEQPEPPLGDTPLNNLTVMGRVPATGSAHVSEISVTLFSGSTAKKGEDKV

[5] = molecular target: T4, Bombesin receptor subtype-3 (Mus musculus, UniProt O54798); assay: Agonistic activity at mouse BRS3 expressed in HEK293AEO cells by aequorin bioluminescence assay; format: functional, cell-based
T4 sequence (O54798 whole entry): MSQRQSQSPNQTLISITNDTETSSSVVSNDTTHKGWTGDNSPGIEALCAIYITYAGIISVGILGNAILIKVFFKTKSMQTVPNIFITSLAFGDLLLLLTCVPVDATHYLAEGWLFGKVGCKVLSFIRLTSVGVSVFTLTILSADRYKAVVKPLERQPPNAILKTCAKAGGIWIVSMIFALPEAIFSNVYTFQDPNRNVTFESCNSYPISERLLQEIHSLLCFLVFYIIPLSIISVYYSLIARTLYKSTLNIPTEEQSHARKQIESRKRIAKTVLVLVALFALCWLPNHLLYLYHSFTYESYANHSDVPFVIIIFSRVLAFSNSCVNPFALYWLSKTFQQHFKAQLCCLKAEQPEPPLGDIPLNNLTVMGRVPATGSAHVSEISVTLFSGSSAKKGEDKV

[6] = molecular target: T5, Bombesin receptor subtype-3 (Rattus norvegicus) (UniProt Q8K418); assay: Agonistic activity at rat BRS3 expressed in HEK293AEO cells at by aequorin bioluminescence assay relative to dY peptide; format: functional, cell-based
T5 sequence (whole entry): T3 sequence (Q8K418 whole entry)

[7] = molecular target: T6, Bombesin receptor subtype-3 (Mus musculus) (UniProt O54798); assay: Agonistic activity at mouse BRS3 expressed in HEK293AEO cells at 10 uM by aequorin bioluminescence assay relative to dY peptide; format: functional, cell-based
T6 sequence (whole entry): T4 sequence (O54798 whole entry)

Neuromedin-B receptor = Neuromedin-B receptor (Homo sapiens, UniProt P28336); assay: Displacement of [125I]-[D-Tyr6,beta-Ala11,Phe13,Nle14]bombesin from human bombesin BB1 receptor expressed in NFAT-CHO cells after 2 hrs by liquid scintillation counting; format: cell-based
Chain of Neuromedin-B receptor (P28336 whole entry): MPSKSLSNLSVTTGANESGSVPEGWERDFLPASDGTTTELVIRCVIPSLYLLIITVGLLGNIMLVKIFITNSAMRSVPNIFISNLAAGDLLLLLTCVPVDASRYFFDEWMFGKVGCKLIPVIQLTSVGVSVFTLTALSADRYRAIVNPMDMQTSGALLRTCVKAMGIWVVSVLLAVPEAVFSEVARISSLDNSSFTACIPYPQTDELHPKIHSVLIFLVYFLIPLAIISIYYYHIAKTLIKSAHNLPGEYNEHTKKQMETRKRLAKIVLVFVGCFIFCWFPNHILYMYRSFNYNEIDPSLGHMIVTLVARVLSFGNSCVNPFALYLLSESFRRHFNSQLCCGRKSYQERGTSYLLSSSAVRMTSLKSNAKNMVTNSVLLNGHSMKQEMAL

[8] = molecular target: Gastrin-releasing peptide receptor (Homo sapiens, UniProt P30550); assay: Displacement of [125I]-[D-Tyr6,beta-Ala11,Phe13,Nle14]bombesin from human bombesin BB2 receptor expressed in NFAT-CHO cells after 2 hrs by liquid scintillation counting; format: cell-based
Chain of Gastrin-releasing peptide receptor (P30550 whole entry): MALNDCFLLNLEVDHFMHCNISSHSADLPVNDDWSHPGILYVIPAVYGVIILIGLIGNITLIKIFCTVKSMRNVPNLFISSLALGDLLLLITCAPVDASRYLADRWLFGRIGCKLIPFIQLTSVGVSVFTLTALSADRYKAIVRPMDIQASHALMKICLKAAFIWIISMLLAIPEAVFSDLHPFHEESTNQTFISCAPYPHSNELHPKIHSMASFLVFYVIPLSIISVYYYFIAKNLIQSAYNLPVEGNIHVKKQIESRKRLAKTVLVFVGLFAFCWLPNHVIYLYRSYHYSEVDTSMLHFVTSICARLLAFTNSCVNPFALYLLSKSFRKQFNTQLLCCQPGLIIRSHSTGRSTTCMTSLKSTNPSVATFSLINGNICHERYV

[9] = Oral bioavailability in Sprague-Dawley rat at 4 mg/kg; format: ADME, organism-based; settings: in vivo
How it was run: (§1)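 Sprague-Dawley rats given compound as solution in EtOH/PEG400/water (10:40:50), 1 mg/kg iv and 4 mg/kg po; clearance, steady-state volume of distribution, half-life, oral bioavailability and dose-normalised AUC derived.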

[10] = Clearance in Sprague-Dawley rat at 1 mg/kg, iv and 4 mg/kg, po; format: ADME, organism-based; settings: in vivo; how it was run: as §1
[11] = Volume of distribution at steady state in Sprague-Dawley rat at 1 mg/kg, iv and 4 mg/kg, po; format: ADME, organism-based; settings: in vivo, read-out: Vdss; how it was run: as §1
[12] = Half life in Sprague-Dawley rat at 1 mg/kg, iv and 4 mg/kg, po; format: ADME, organism-based; settings: in vivo; how it was run: as §1
Rattus norvegicus = assay: Reduction of food intake in rat at 25 ug, icv; format: functional; parameters: scale not given: the % may be the effect or the level left
How it was run: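 Rats dosed intracerebroventricularly with 25 µg; food intake compared with animals receiving vehicle (20% PG/water).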

Mus musculus = assay: Effect on food intake in po dosed diet-induced obese mouse; format: functional, organism-based

Row | SMILES | IC50 [1] | EC50 [2] | Activity [3] | EC50 [4] | EC50 [5] | Activity [6] | Activity [7] | IC50 (Neuromedin-B receptor) | IC50 [8] | bioavailability [9] | clearance [10] | Vd [11] | half-life [12] | Activity (Rattus norvegicus) | Activity (Mus musculus)
1 | CCCCc1cnc(C(CCCO)Cc2ccc(-c3ccccc3C(=O)O)cc2)[nH]1 (centres undefined) | 3680 nM | 1900 nM | 74% | 174 nM | 238 nM | 101% | 98% | > 10000 nM | > 10000 nM | – | – | – | – | – | –
2 | CC(C)(C)Cc1cnc(CCc2ccc(-c3ccccc3C(=O)O)cc2)[nH]1 | – | 106 nM | 103% | – | 6.3 nM | – | 105% | – | – | 19% | 1.02 mL/min/kg | 0.128 L/kg | 1.54 h | 29% | inactive
